Wee1 degr inh: inhibitors of human Wee1 degradation. reporter increase, % at 5 µM. 1.2% of 220,000 active. HeLa Luc-Wee1K328M stability, luciferase luminescence; 100% = proteasome inhibitor MG132 effect;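 active means activation above the mean of all tested compounds plus 3 SD, set per screening run, cut at about 8.8% in these data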;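 further: cells exposed to compound for 20 h before luminescence read; 0% = DMSO alone and 100% = MG132 at 30 µM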
Target sequence (P30291 whole entry K328M): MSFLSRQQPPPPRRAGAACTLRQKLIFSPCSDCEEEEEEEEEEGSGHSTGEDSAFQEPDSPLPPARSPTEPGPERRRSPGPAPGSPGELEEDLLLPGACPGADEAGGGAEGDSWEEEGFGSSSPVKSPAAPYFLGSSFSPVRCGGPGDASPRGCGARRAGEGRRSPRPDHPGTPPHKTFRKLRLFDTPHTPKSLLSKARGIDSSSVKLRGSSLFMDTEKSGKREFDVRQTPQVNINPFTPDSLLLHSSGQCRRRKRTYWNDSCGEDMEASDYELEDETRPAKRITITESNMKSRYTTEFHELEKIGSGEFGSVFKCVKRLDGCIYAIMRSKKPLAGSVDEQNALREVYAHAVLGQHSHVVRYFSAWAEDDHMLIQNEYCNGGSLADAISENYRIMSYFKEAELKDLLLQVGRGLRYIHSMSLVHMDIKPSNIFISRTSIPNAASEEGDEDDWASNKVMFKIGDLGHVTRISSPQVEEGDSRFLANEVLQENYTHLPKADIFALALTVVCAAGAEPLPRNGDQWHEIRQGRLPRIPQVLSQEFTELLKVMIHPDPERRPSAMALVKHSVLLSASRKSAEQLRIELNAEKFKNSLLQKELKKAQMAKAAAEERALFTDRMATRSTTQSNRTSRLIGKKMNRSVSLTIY
Runt-SMMHC FRET: blocks binding of human RUNX1 Runt domain to CBFb-SMMHC | Cerulean-Runt/Venus-CBFb-SMMHC FRET ratio 530/480, 1 h | inhibition, % at 20 µM | 0.74% of 220,000 active | AID 1434;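 active means mean inhibition across duplicate retests at 20 µM reaching about 50%, limit read from the data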;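 further: 0% = DMSO wells and 100% = wells with excess untagged CBFb-SMMHC; inhibitors lower the FRET ratio by blocking Runt binding to CBFb-SMMHC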
Runt-CBFb FRET: blocks binding of human RUNX1 Runt domain to CBFb. Q01196+Q13951. Cerulean-Runt/Venus-CBFb FRET ratio 530/480, 1 h. inhibition, % at 20 µM. 0.46% of 220,000 active. AID 1496;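 active means inhibition over about 50% at 20 µM in the single-dose screen, limit read from the data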;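 further: 0% = DMSO wells and 100% = excess unlabeled CBFb competitor control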
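Doses: 20 µM compound in 1% DMSO | Material: Cerulean-labeled Runt domain protein | Amount: Each fluorescent fusion protein 100 nM | Schedule: Two 1 h room-temperature incubations shielded from light | Measured by: FRET fluorescence | Evaluation: Loss of energy transfer signal | Controls: Unlabeled CBFb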
HMGR II inh: E. faecalis class II HMG-CoA reductase inhibition. inhibition, % at 10 µM. 0.41% of 190,000 active. purified E. faecalis HMGR, NADPH absorbance 340 nm kinetic. AID 1066;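 active means inhibition above a set limit, the median over all tested compounds plus 3 SD, cut at about 9.5% in these data; inconclusive means no clear call, values can overlap the other calls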;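 further: enzyme runs in reverse so mevalonate oxidation gives rising NADPH absorbance; 0% = complete reaction with DMSO and 100% = background rate lacking mevalonate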
PHOSPHO1 inh: blocks human PHOSPHO1 phosphatase activity; Q8TCT1; recombinant PHOSPHO1, absorbance phosphatase assay; inhibition, % at 13.3 µM; 1.1% of 290,000 active; AID 1565; in the data active means inhibition above about 60%
RanGTP-Imp inh: disruptors of Ran-importin-beta complex formation – biochemical, FRET, CFP-Ran, YFP-importin-beta, homogeneous, primary screen; cell-free CFP-Ran/YFP-importin-beta FRET ratio; inhibition, % (no concentration beside the values); 1.1% of 300,000 active; AID 2216;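 active means more than half of the replicate wells show a fall in the fluorescence ratio signal beyond about 16%, limit read from the data, passing the limit was not always enough; inconclusive means exactly half of the replicate wells pass the set limit; inactive means fewer than half of replicates pass the limit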;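 further: 0% = DMSO wells and 100% = Ran loaded with GDP instead of GTP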
Active calls of the source: *; u = inconclusive; x = no result given. A selection: hits, their analogues and other compounds. The true share with any hit is near 3.4%.

SMILES | Wee1 degr inh | Runt-SMMHC FRET | Runt-CBFb FRET | HMGR II inh | PHOSPHO1 inh | RanGTP-Imp inh
C=CCN(CC=C)C(=O)c1ccccc1NC(=O)c1ccccc1C | -1 | -3 | -3 | -1 | 19 | 3
O=C(CCCn1c(=O)[nH]c2ccsc2c1=O)N1CCN(c2ccccn2)CC1 | 11* | 3 | 2 | -5 | 45 | -5
O=C(NCCc1ccc2c(c1)OCCO2)c1ccccn1 | x | x | x | x | 30 | -1
COCCCNC(=O)/C(C#N)=C/c1c(N2CCN(C)CC2)nc2ccccn2c1=O | x | x | x | x | 33 | 87*
O=[N+]([O-])c1cc(/C=N\Nc2nc(-c3ccccc3)cs2)ccc1O | -2 | -2 | 10 | 0 | -31 | -1
COc1ccc(N2C(=O)CCC2=O)cc1 | 0 | -7 | 1 | 0 | 20 | 0
COc1ccc(Nc2nc(-c3cccs3)cs2)c(OC)c1 | 8 | 6 | 19 | -7 | 80* | -1
CCOC(=O)C1=C(C)N(C)C(=S)NC1c1ccccc1 (stereo unspecified) | 3 | -35 | 2 | 1 | -14 | 5
Cc1ncsc1C(=O)Nc1nc2c(s1)CC(C)CC2 (stereo unspecified) | 9.6* | -1 | -2 | -5 | -1 | 5
CCCCn1c(N)c(N(Cc2ccccc2OC)C(=O)c2ccc([N+](=O)[O-])s2)c(=O)[nH]c1=O | x | x | x | x | x | -6
CC(=O)c1ccc(S(=O)(=O)N(C)CC(=O)N2CCCCCC2)cc1 | x | x | x | x | 26 | 3
O=C(NNC(=S)NC(=O)c1ccco1)c1ccc(F)cc1 | 10* | 0 | 6 | x | -29 | 0
CC(C)n1c(=S)[nH]c2cc(Cl)ccc21 | 11* | -2 | 6 | x | 12 | 4
O=c1[nH]c2ccccc2nc1/C=C/c1ccccc1 | -2 | 88* | 45 | 0 | 28 | 61*
CC1=NN(c2nc(-c3ccc(C)cc3)cs2)C(=O)C1N=Nc1ccc2ccccc2c1 (stereo unspecified) | -1 | 0 | -2 | 3 | 14 | 0
O=C(CCC1CCCCC1)NCCN1C2=NC[C@H](Cc3ccc(O)cc3)N2C[C@H]1Cc1ccc(O)cc1 | 6 | -6 | 0 | -2 | 22 | 16*
COc1ccc(C2C(C#N)=C(N)Oc3cc(O)ccc32)cc1Cl (stereo unspecified) | x | x | x | x | x | 59*
CCOc1ccc2nc(NCCNC(=O)c3cc(OC)c(OC)c(OC)c3)c(C#N)cc2c1 | x | x | x | x | 33 | 113*
Cc1ccc(C)c(Sc2ccc(NC(=O)CCl)cc2)c1 | 16* | 0 | 1 | -2 | -4 | 3
CCOC(=O)C(NC(=O)NCc1ccc(OC)cc1)(OCC)C(F)(F)F (stereo unspecified) | -3 | 0 | -1 | -5 | 16 | -5
CN1CCc2nc(NC(=O)COc3ccc(C#N)cc3)sc2C1 | -1 | 59* | 36 | -3 | -15 | 23*
COc1ccc(OC)c(C2C(C(=O)Nc3nc4ccccc4s3)=C(C)NC3=C2C(=O)CCC3)c1 (stereo unspecified) | 0 | 142* | 22 | -3 | 7 | 8
Cc1cccn2c(=O)c3cc(C(=O)NCc4cccnc4)c(=N)n(C(C)C)c3nc12 | -1 | 79* | 19 | -8 | 31 | 183*
O=C(CSC1=NS(=O)(=O)c2ccccc21)Nc1ccccc1 | 0 | 4 | 12 | -12 | 88* | 1
Cc1cccc(N2CCN(S(=O)(=O)c3ccc4c(c3)CC(=O)N4C)CC2)c1C | x | x | x | x | 32 | 2
SMILES | Wee1 degr inh | Runt-SMMHC FRET | Runt-CBFb FRET | HMGR II inh | PHOSPHO1 inh | RanGTP-Imp inh
CC(=O)Oc1c(/C=C(\C#N)C(N)=O)[nH]c2ccccc12 | -1 | 20 | 34 | -1 | 4 | 16*
S=c1[nH]nc(-c2ccco2)n1-c1ccc(Cl)cc1 | 0 | 13 | 6 | 0 | -9 | 4
CN1CCN(NS(=O)(=O)c2cccs2)CC1 | -2 | -1 | 0 | -5 | -35 | 1
CCc1cc2c(C)cc(=O)oc2cc1OC(=O)C1CCCN1C(=O)OC(C)(C)C (stereo unspecified) | 1 | 75* | 30 | -4 | 1 | 4
COc1ccc(-c2c(-c3ccc(O)cc3O)n[nH]c2C)cc1OC | 4 | -2 | 1 | -6 | -2 | 3
O=C(CSc1nc(C(F)(F)F)cc(=O)[nH]1)N1CCC(Cc2ccccc2)CC1 | x | x | x | x | x | 4
CC(C)(C)CC(C)(C)NC(=S)Nc1ccc2nc(-c3ccccn3)c(-c3ccccn3)nc2c1 | 0 | -44 | -34 | -1 | 96* | -26
COCCC(=O)N1CCC(Oc2ccc(C(=O)NCCc3ccccn3)cc2)CC1 | x | x | x | x | 21 | 0
O=C(CSc1nc(C(F)(F)F)cc(=O)[nH]1)NCc1ccc2c(c1)OCO2 | x | x | x | x | x | 1
Cc1cc2ccccn2c1C(=O)c1ccncc1 | -2 | -14 | 1 | 5 | -28 | 7
CC(C)(C)NC(=O)NC(=O)COc1ccc(Br)cc1Br | 9.8* | 0 | 0 | -5 | 17 | 3
COc1ccc(/C=C/C(=O)c2ccoc2)cc1 | 13* | 4 | 2 | 5 | 12 | 0
CCC(C)C(=O)Nc1nc(C)c(-c2csc(Nc3ccccc3OC)n2)s1 (stereo unspecified) | 0 | 2 | 10 | -3 | 74* | 4
Cc1sc2c(c1C)c(=O)nc1n2Cc2ccccc2-1 | -2 | 3 | 1 | -5 | -16 | -1
C=CCn1c(SC(C)C(N)=O)nc2sc(CC)cc2c1=O (stereo unspecified) | -2 | -2 | -1 | -9 | 21 | -1
CC/C(C)=N\Nc1nc(-c2cc3cc(OC)ccc3oc2=O)cs1 | 2 | -15 | 19 | x | -12 | -2
O=C(CNC(=O)c1ccccc1)NCC(=O)OCc1ccccc1Cl | -3 | 0 | 0 | 4 | 60* | 0
OCCC1CN(Cc2cnn(-c3ccc(F)cc3)c2)CCN1Cc1ccsc1 (stereo unspecified) | 4 | 2 | -1 | -1 | 60* | 0
CC(C)N(C(=O)COC(=O)CNS(=O)(=O)c1ccccc1F)c1ccccc1 | 0 | 0 | -2 | -4 | 2 | 0
CC(C)(O)C1Cc2cc(/C=C/C(=O)O)c(O)cc2O1 (stereo unspecified) | 1 | 63* | 32 | 1 | 12 | -3
O=C(OCc1cc(=O)n2cc(Br)ccc2n1)C1COc2ccccc2O1 (stereo unspecified) | 0 | 2 | 5 | 0 | 24 | 0
COc1cc(-c2noc(C)c2/C=C/c2ccc(OC(C)=O)cc2)cc(OC)c1OC | x | x | x | x | 4 | 0
CN(C)C(=O)COC(=O)c1ccccc1Sc1ccccc1C#N | -1 | 0 | -3 | -1 | 68* | -3
CCC(C)NC(=S)N(Cc1cc2cc(C)ccc2n2nnnc12)CC(C)(C)NC(C)C (stereo unspecified) | x | x | x | x | x | 2
Oc1oc(-c2ccco2)nc1C=Nc1cccc(Cl)c1 | 2 | -2 | -4 | -1 | 19 | -3
CCOC(=O)c1c(C)[nH]c(C)c1S(=O)(=O)N(C)CC(=O)NCc1cccc(Br)c1 | x | x | x | x | 40 | 5
O=C(O)c1cc(N/N=C/c2ccc(OCc3ccccc3)cc2)ccc1Cl | 1 | -30 | -19 | -5 | 1 | 0

Compound activity as filed in PubChem.
